Assay outcomes: PubChem BioAssay, The Scripps Research Institute Molecular Screening Center
Only some compounds are listed: those with a hit (about 1.6% of all), similar ones and a draw of the others.
UHRF1 MBD2 ctr: UHRF1 methyl-DNA binding inhibition; Q96T88; UHRF1 binding to methylated oligo, TR-FRET; inhibition, % at 4.4 µM; 0.75% of 370,000 active; AID 687016; in the data active means inhibition above about 21%;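 further: UHRF1 SRA domain binding a hemimethylated CpG hairpin DNA probe; 0% = median of test compound wells and 100% = reference inhibitor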
Target sequence (Q96T88 whole entry, looked up, the tested form may be a part): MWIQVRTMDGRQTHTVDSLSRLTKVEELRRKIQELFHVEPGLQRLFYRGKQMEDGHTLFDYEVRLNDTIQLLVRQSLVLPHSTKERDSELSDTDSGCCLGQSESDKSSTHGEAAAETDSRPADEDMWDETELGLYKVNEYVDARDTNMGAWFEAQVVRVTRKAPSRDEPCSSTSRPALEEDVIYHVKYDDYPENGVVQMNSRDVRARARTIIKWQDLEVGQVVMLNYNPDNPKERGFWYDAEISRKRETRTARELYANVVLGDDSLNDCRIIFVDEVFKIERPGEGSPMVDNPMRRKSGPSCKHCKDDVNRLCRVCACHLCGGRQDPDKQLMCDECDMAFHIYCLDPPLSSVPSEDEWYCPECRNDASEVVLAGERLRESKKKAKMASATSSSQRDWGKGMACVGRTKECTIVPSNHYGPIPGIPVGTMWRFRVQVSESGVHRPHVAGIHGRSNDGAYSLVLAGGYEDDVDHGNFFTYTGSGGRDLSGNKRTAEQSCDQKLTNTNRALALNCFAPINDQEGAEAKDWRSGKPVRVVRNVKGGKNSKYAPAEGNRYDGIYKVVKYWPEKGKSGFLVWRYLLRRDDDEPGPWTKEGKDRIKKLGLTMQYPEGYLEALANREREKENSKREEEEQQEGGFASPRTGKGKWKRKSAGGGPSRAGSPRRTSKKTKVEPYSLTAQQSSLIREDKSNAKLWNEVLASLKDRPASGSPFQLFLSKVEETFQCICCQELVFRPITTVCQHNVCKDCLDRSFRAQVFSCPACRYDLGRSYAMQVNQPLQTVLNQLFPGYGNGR
TDP2 inh: blocks human TDP2 phosphodiesterase activity | O95551 | recombinant TDP2, T5PNP hydrolysis, p-nitrophenol absorbance 415 nm | inhibition, % at 12.8 µM | 0.34% of 370,000 active | AID 720702;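 active means inhibition above the mean of all tested compounds plus 3 SD, set per campaign, cut at about 25% in these data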;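 further: 0% = DMSO with enzyme and 100% = buffer with substrate but no TDP2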
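Incubation: 2 h at 37 °C; Test system: recombinant human TDP2; Quantity: enzyme 120 nM; Read-out basis: percent inhibition; Medium: 50 mM Tris-HCl pH 7.5 with Mg2+, KCl, DTT, BSA; Repeats: single replicate; Compound: 12.8 µM single point, 1% DMSO; Signal: epi absorbance; Reagent: 5 mM T5PNP chromogenic substrate; Benchmarks: no-enzyme high, DMSO-plus-enzyme low.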
LEDGF integ inh: blocks HIV-1 LEDGF/p75-dependent DNA integration | inhibition, % at 3.7 µM | AID 743269 | TR-FRET IN-LEDGF/p75 DNA integration, Eu/Cy5 | 0.64% of 370,000 active;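 active means inhibition above the screen-wide mean plus 3 SD, cut at about 13% in these data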;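 further: signal is the Cy5 over europium emission ratio at 671 and 618 nm; 0% = plate median of compound wells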
MBD2 inh: MBD2-methylated oligo binding inhibition; Q9UBB5; TR-FRET, MBD2 binding to methylated oligonucleotide; inhibition, % at 4.4 µM; 0.31% of 370,000 active; in the data active means inhibition above about 13%
Starred values were filed as active, the others as inactive.

SMILES	UHRF1 MBD2 ctr	TDP2 inh	LEDGF integ inh	MBD2 inh
CCOc1ccc(CNC(=S)N/N=C\c2ccc([N+](=O)[O-])cc2)cc1	-3	-3	-1	1
O=C(O)C1CC(c2ccc(F)cc2)=NO1 (stereo not drawn)	27*	4	4	5
COCCOC(=O)c1[nH]c2c(c1C)C(=O)CC(c1ccco1)C2 (stereo not drawn)	33*	8	16*	13
COC(=O)c1ccc2nc(C(C)(C)C)c(Cc3ccc(OC)cc3C)n2c1	22*	7	-1	9
Cc1ccc(S(=O)(=O)N2CCCCC2)cc1NC(=O)COC(=O)c1cccn1C	40*	2	-5	3
O=c1c(OC2OC(CO)C(O)C(O)C2O)c(-c2ccc(O)c(O)c2)oc2cc(O)cc(O)c12 (stereo not drawn)	-4	-5	70*	-5
CCOC(=O)Cc1csc(NC(=O)c2c(C)noc2C)n1	24*	1	1	8
O=C(NCC1OCCc2ccccc21)c1ccc(NC(=O)c2ccccc2Cl)cc1 (stereo not drawn)	21*	-4	-1	6
COC(=O)C1=C(C)N(Cc2ccccc2C(F)(F)F)C(=NCc2ccccc2)NC1c1cccc(C(F)(F)F)c1 (stereo not drawn)	2	-11	4	-1
COC(=O)c1c(C)oc2c1cc(NS(=O)(=O)c1ccc(C(=O)O)cc1)c1ccccc12	1	1	4	5
CC1(C)C2CCC1(C)C(Nc1ccccc1)C2 (stereo not drawn)	-1	9	-3	5
CC(C)C(=O)Nc1cccc(N2CCN(CCCN3C(=O)C4CCCCN4C3=O)CC2)c1 (stereo not drawn)	23*	-3	2	5
CC(CN1CCCC1)C(=O)NN (stereo not drawn)	1	2	-4	3
COc1ccc(S(N)(=O)=O)cc1C(N)=O	22*	-10	-4	10
CN(CC(=O)N1CCN(c2ccccc2)CC1)S(=O)(=O)c1cnc[nH]1	29*	-3	2	-2
Cc1ccc(CNC(=O)c2ccc(-n3cccc3)cc2)cc1	35*	-11	11	11
COc1ccc(NS(=O)(=O)c2cccc(C(=O)NCC3(N4CCOCC4)CCCCC3)c2)cc1	3	-2	-3	5
O=C(O)c1ccc(N2C(=O)c3cccc4c(C(=O)O)ccc(c34)C2=O)cc1	24*	-3	3	6
CCCOC(=O)c1c(NC(=O)C2CCCO2)sc(C(=O)OC)c1C (stereo not drawn)	25*	3	2	2
Cc1c(C(=O)Nc2ccc(S(=O)(=O)NCC3CCCO3)cc2)cccc1[N+](=O)[O-] (stereo not drawn)	21*	5	1	-3
CCOC(=O)CC[C@@]1(C(=O)OCC)C[C@@H](CC(=O)NCCc2ccccc2OC)C(=O)N2CCCC=C21	1	0	0	4
Cn1c2ccccc2c(=O)c2c(=O)n(C3CCCCCC3)c(C3CCCCC3)nc21	1	15	2	-4
Cc1cc(O)cc(=O)n1-c1cc(C(F)(F)F)cc(C(F)(F)F)c1	0	-3	-5	1
CCC(C)(C)NC(=O)C(c1ccc(C)cc1)N(CC1CCCO1)C(=O)CCC(=O)Nc1ccccn1 (stereo not drawn)	33*	12	1	2
CCc1ccc2nc(Nc3ccc(OC)cc3OC)c(C#N)cc2c1	22*	-10	11	3
SMILES	UHRF1 MBD2 ctr	TDP2 inh	LEDGF integ inh	MBD2 inh
COc1cc(C(=O)N2CCN(C(=O)CC(C)C)CC2)cc(OC)c1OC	31*	0	-3	9
Cn1c(=N)n(CC(=O)c2ccc(Br)cc2)c2ccccc21	0	14	-3	4
Cc1c(C(c2ccccc2O)c2c(C)n(C)n(-c3ccccc3)c2=O)c(=O)n(-c2ccccc2)n1C	0	9	-2	-4
O=C(c1ccc(F)cc1)N1CCN(Cc2ccccc2)CC1	0	9	0	-4
CC1CCC/C(=C\Nc2ccc(O)cc2)C1=O (stereo not drawn)	-7	8	3	-5
Cc1nc(Sc2nnnn2C)c2c3c(sc2n1)CCC3	0	-3	1	-3
CN(C)C(=O)c1cn(-c2ccccc2)nc1-c1cccs1	1	-4	17*	0
C=CCNC(=O)c1cccc2c1C(=O)c1ccc(N3CCCC3)cc1S2(=O)=O	-24	0	1	-28
CCCCCNCC(=O)Nc1cc(C(F)(F)F)ccc1OCCOC	48*	4	0	-10
Cc1ccc(N2C(=O)c3ccccc3C2Nc2ccc(S(=O)(=O)N3CCCCC3)cc2)nc1 (stereo not drawn)	77*	6	4	-4
O=C(OCC(=O)c1ccc[nH]1)c1ccc([N+](=O)[O-])cc1	18	6	-3	-1
CC(=O)CC[C@H]1CC[C@]2(CCCN(C(=O)C(C)(C)C)C2)O1	0	3	-3	-1
COCc1cc(=O)n2[nH]c(-c3ccsc3-n3c(C)ccc3C)cc2n1	72*	5	81*	36*
Cc1cc(Oc2ccc(C#N)cc2)nc(N2CCOCC2)n1	21*	10	1	11
O=C(NC12CC3CC(CC(C3)C1)C2)c1ccc(-c2cccc(Cl)c2)o1	21*	-2	2	8
C[C@@H]1OCN(C)[C@H]2C[C@H]3c4[nH]c5cccc(-c6ccccc6)c5c4CCN3C[C@@H]12	-6	4	3	-1
COCCNC(=O)[C@]1(C#N)CC(=O)N(C)[C@@H]1c1ccccc1	-1	0	3	0
C[C@H](CO)N1C[C@H](C)[C@@H](CN(C)C(=O)c2cnccn2)Oc2cc(C#CCC3CCCC3)ccc2S1(=O)=O	23*	1	0	9
Cc1ccc(S(=O)(=O)NCC(=O)OCC(=O)Nc2cccc(S(=O)(=O)N3CCOCC3)c2)cc1	0	-10	27*	-2
Cc1ccc(C=C2C(=O)c3ccccc3C2=O)o1	10	10	8	-2
N=C1CCCN1CC(=O)c1ccc(Br)cc1	22*	5	0	6
O=S1(=O)c2c(cccc2N2CC[C@H](O)C2)OCCCN1C1CC1	1	6	1	3
CCCCOCCCNC(=O)C[C@H]1C[C@@]2(C(=O)OC)C(=C[C@H](COCc3ccccc3)O[C@@H]2C)N(CCc2ccc(OC)c(OC)c2)C1=O	-2	-6	2	-3
CC[C@@]12C(=O)N(c3ccccc3)C(=O)N1[C@H](c1cccc(C)c1)[C@@H]1C(=O)N(Cc3ccccc3)C(=O)[C@@H]12	24*	11	10	7
O=C(C1CCCN(S(=O)(=O)c2cccc3ccccc23)C1)N1CCN(Cc2ccccc2)CC1 (stereo not drawn)	3	-3	-5	6
Cc1[nH][nH]c(=O)c1C(c1ccc(Br)cc1)c1c(C)[nH][nH]c1=O	-8	-4	-2	-8
CCOC(=O)c1c2ccc(OCC(=O)N/N=C/c3ccc(C)cc3)cc2n2ccccc12	4	16	2	3
NC(CO)C(=O)NNCc1ccc(O)c(O)c1O (stereo not drawn)	11	-5	43*	7
Cc1ccc(/C=C/C(=O)OCC(=O)c2ccc3c(c2)NC(=O)CO3)o1	-2	-8	2	-5
CC(NC(=S)Nc1ccc([N+](=O)[O-])cc1)c1ccncc1 (stereo not drawn)	46*	-2	-6	2
